Experimental data: ChEMBL document CHEMBL1126655, “Synthesis and antiviral activity of novel isonucleoside analogs” (J Med Chem, 1993)

Key:
Type in all cases: functional
Human betaherpesvirus 5 = experiment: Antiviral activity against Human cytomegalovirus (AD169 strain); conditions: read-out: ID50 (the source's name)
Method in brief: (§1)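 WI-38 monolayers were infected, with virus adsorbed for 1–2 h. They were then overlaid with EMEM maintenance medium (1% carboxymethyl cellulose, 2.5% FBS) containing duplicate drug dilutions. Monolayers were stained after 4–6 days at 37 °C. ID50 was taken as the concentration giving 50% plaque reduction versus virus controls. Titrations were done in duplicate.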

Human alphaherpesvirus 1 [1] = experiment: Antiviral activity against Herpes simplex virus-1 (Schooler strain); conditions: read-out: ID50 (the source's name); method in brief: as §1
Human alphaherpesvirus 3 [2] = experiment: Antiviral activity against Varicella zoster virus (Ellen strain); conditions: read-out: ID50 (the source's name); method in brief: as §1
WI-38 = experiment: Tested for growth inhibition against WI-38 cells; conditions: Homo sapiens, read-out: ID50 (the source's name)
Method in brief: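 WI-38 cells seeded at 1.2 × 10^6 per well, incubated overnight at 37 °C, then refed with growth medium (EMEM, 10% FBS) holding serial drug dilutions or none, for 3 more days at 37 °C. Quadruplicate cultures per concentration trypsinized and counted daily for viable cells by trypan blue exclusion.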

Vaccinia virus = experiment: Antiviral activity against vaccinia virus (CL strain); conditions: Orthopoxvirus vaccinia; read-out: ID50 (the source's name)
Human alphaherpesvirus 3 [3] = experiment: Antiviral activity against Varicella zoster virus (Kanno-Kohmura thymidine kinase deficient strain); conditions: read-out: ID50 (the source's name); method in brief: as §1
Human alphaherpesvirus 3 [4] = experiment: Antiviral activity against Varicella zoster virus (Oka strain); conditions: read-out: ID50 (the source's name); method in brief: as §1
Human alphaherpesvirus 3 [5] = experiment: Antiviral activity against Varicella zoster virus (ppIIa strain); conditions: read-out: ID50 (the source's name); method in brief: as §1
Human alphaherpesvirus 3 [6] = experiment: Antiviral activity against Varicella zoster virus (9021 strain); conditions: read-out: ID50 (the source's name); method in brief: as §1
[7] = test system: Cercopithecine alphaherpesvirus 9; experiment: Antiviral activity against Simina varicella virus (G815 strain); conditions: read-out: ID50 (the source's name)
Method in brief: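 Simian varicella virus G815 was grown from infected Vero cells and assayed by plaque reduction on Vero monolayers. Virus was adsorbed 1–2 h, then overlaid with EMEM (1% carboxymethyl cellulose, 2.5% FBS) containing duplicate drug dilutions. Staining was after 4–6 days at 37 °C. ID50 was the concentration giving 50% plaque reduction versus virus controls.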

Human alphaherpesvirus 1 [8] = experiment: Antiviral activity against Herpes simplex virus-1 (thymidine kinase deficient strains isolated as BVaraU resistant mutants of HSV-1 (KOS)); conditions: read-out: ID50 (the source's name); method in brief: as §1
Human alphaherpesvirus 3 [9] = experiment: Antiviral activity against Varicella zoster virus (Ito strain); conditions: read-out: ID50 (the source's name); method in brief: as §1
[10] = Antiviral activity against Herpes simplex virus-1 (KOS strain); conditions: Human alphaherpesvirus 1; read-out: ID50 (the source's name); method in brief: as §1

Row | Structure (SMILES) | IC50 (Human betaherpesvirus 5) [µM] | IC50 (Human alphaherpesvirus 1 [1]) [µM] | IC50 (Human alphaherpesvirus 3 [2]) [µM] | IC50 (WI-38) [µM] | IC50 (Vaccinia virus) [µM] | IC50 (Human alphaherpesvirus 3 [3]) [µM] | IC50 (Human alphaherpesvirus 3 [4]) [µM] | IC50 (Human alphaherpesvirus 3 [5]) [µM] | IC50 (Human alphaherpesvirus 3 [6]) [µM] | IC50 [7] [µM] | IC50 (Human alphaherpesvirus 1 [8]) [µM] | IC50 (Human alphaherpesvirus 3 [9]) [µM] | IC50 [10] [µM]
1 | Cc1cn([C@@H]2CO[C@H](CO)[C@H]2CO)c(=O)nc1N | > 390 | 390 | 200 |  |  |  |  |  |  |  |  |  | 
2 | O=c1[nH]c(=O)n([C@@H]2CO[C@H](CO)[C@H]2CO)cc1I | > 270 | 140 | 70 |  |  |  |  |  |  |  |  |  | 
3 | Nc1nc(=O)n([C@@H]2CO[C@H](CO)[C@H]2CO)cc1I | > 270 | 140 | 14 |  |  |  |  |  |  |  |  |  | 
4 | Nc1ccn([C@@H]2CO[C@H](CO)[C@H]2CO)c(=O)n1 | 100 | 40 | 0.4 | 160 | 400 |  |  |  |  |  |  |  | 
5 | O=c1[nH]c(=O)n([C@@H]2CO[C@H](CO)[C@H]2CO)cc1/C=C/Br | > 290 | 3 | 0.1 | > 800 | > 290 | > 300 | 3 | 0.3 | 0.5 | 30 | > 290 | 0.06 | 3
